This note sets out measurements from ChEMBL document CHEMBL1156816, “Antiangiogenic effect of dual/selective alpha(5)beta(1)/alpha(v)beta(3) integrin antagonists designed on partially modified retro-inverso cyclotetrapeptide mimetics” (J Med Chem, 2010).

Activity calls are given as the source filed them. The rule behind the calls is not given here. Non-standard residues stand in square brackets, D forms with d. Residues, ends and D or L forms follow the SMILES beside them. Bounds are passed on as bounds.

The target in series [1] is T1, Integrin alpha-V/beta-3 (Homo sapiens, UniProt P05106+P06756). Briefly: Inhibition of alphavbeta3 integrin-mediated cell adhesion in human SK-MEL-24 cells on fibronectin coated plate after 30 mins. In kind it is cell-based.
The test system of series [2] is HUVEC. In words: Cytotoxicity against HUVEC assessed as change in cell morphology at 1 uM after 16 hrs by flow cytometry using Annexin V/propidium staining. In kind it is cell-based. Conditions: human. Summed up: (§1)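 HUVEC exposed 16 h to 1 or 10 μM cyclopeptide; morphology examined. For flow cytometry, cells were detached and fixed 15 min in 1% paraformaldehyde, then PBS-washed. They were resuspended in 10 mM Hepes/NaOH pH 7.4, 140 mM NaCl, 5 mM CaCl₂ with Annexin-V-Fluos and propidium iodide, kept 15 min at room temperature in the dark, then analyzed for intact, apoptotic and necrotic cells.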

The target of another series is Integrin alpha-5/beta-1 (Homo sapiens, UniProt P05556+P08648). Briefly: Inhibition of alpha5beta1 integrin-mediated cell adhesion in human K562 cells on fibronectin coated plate after 30 mins. In kind it is cell-based. Summed up:
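Wells coated overnight at 4 °C with fibronectin or vitronectin (10 μg/mL). Cells were preincubated 30 min at room temperature with compound (≤1% DMSO), then plated at 50000/well and left 1 h at room temperature. After PBS wash, adherent cells were quantified by hexosaminidase substrate read at 405 nm against a calibration curve. Quadruplicate, ≥3 repeats; IC50 calculated.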

For series [3], the system named is HUVEC. Briefly: Cytotoxicity against HUVEC assessed as increase in level of necrotic cells at 10 uM after 16 hrs by flow cytometry using Annexin V/propidium staining. In kind it is cell-based. Conditions: human. Summed up: as §1
(In flow cytometry, cells or beads pass a laser one at a time.)

Series [4] has as its target T1, Integrin alpha-V/beta-3. In words: Inhibition of alphavbeta3 integrin-mediated cell adhesion in HUVEC on vitronectin coated plate after 30 mins.
Series [5] has as its system HUVEC. Briefly: Cytotoxicity against HUVEC assessed as increase in level of necrotic cells at 1 uM after 16 hrs by flow cytometry using Annexin V/propidium staining. In kind it is cell-based. Conditions: human. A digest of the protocol:
as §1

The test system of series [6] is HUVEC. In words: Cytotoxicity against HUVEC assessed as change in cell morphology at 10 uM after 16 hrs by flow cytometry using Annexin V/propidium staining. In kind it is cell-based. The settings on record: human. Summed up: as §1
The test system of series [7] is HUVEC. In words: Antiangiogenic activity in HUVEC on Matrigel assessed as reduction of bFGF-induced tube branches measured per square mm at 10 uM after 16 hrs by microscopic analysis. In kind it is functional. A digest of the protocol: (§2)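 HUVEC (passages 2-7, cultured in EGM) seeded at 5000 cells/well on Matrigel-precoated wells with test compound, with or without bFGF 30 ng/mL. Vehicle up to 1% DMSO in medium. Incubated 16 h at 37 °C. Capillary-like tubes examined by microscopy with camera and counted as tubes per square millimeter. Quadruplicate, repeated three times; mean ± SEM; Newman-Keuls test after ANOVA.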

Series [8] relates to HUVEC. Briefly: Inhibition of bFGF-induced angiogenesis in HUVEC cells on Matrigel assessed as number of tube branches at 10 nM after 16 hrs by microscopic analysis. In kind it is functional, cell-based. The settings on record: Homo sapiens. A digest of the protocol:
as §2

Series [9] concerns HUVEC. Briefly: Antiangiogenic activity in HUVEC on Matrigel assessed as inhibition of bFGF-induced tube formation at 1 uM after 16 hrs. The settings on record: Homo sapiens. In kind it is functional, cell-based. A digest of the protocol:
as §2

Series [10] has as its system HUVEC. Briefly: Inhibition of bFGF-induced angiogenesis in HUVEC on Matrigel assessed as endothelial morphogenesis at 1 uM after 16 hrs by microscopic analysis. In kind it is functional, cell-based. Conditions: Homo sapiens. Summed up: as §2
Series [11] has as its system HUVEC. Briefly: Inhibition of bFGF-induced angiogenesis in HUVEC on Matrigel assessed as number of tube branches at 100 to 500 nM after 16 hrs by microscopic analysis. In kind it is functional, cell-based. Conditions: Homo sapiens. Summed up:
as §2

Setting [12] is: in the assay text read “at 1 uM” for “at 10 uM”.

T1 sequence (P05106 27-788 limits assumed): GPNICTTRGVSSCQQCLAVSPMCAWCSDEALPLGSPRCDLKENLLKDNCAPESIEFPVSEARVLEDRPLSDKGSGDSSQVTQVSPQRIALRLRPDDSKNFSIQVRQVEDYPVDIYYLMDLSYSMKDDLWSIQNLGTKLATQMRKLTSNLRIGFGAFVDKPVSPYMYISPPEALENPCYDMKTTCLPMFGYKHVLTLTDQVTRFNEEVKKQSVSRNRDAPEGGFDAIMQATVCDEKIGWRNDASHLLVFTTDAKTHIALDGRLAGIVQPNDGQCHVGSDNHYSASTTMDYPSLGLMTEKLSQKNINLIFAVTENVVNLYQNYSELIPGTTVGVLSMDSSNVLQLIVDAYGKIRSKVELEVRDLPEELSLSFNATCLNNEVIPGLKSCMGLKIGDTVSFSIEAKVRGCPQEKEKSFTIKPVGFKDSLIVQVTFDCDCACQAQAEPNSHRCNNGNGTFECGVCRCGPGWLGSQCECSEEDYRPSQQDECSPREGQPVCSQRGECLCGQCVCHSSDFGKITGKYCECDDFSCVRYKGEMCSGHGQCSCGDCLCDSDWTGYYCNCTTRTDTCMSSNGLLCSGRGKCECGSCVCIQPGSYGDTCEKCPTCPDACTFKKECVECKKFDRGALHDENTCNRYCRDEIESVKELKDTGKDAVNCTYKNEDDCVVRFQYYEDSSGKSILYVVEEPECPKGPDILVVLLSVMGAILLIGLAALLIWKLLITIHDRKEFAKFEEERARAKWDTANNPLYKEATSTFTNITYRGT
T1 sequence (P06756 31-889 limits assumed): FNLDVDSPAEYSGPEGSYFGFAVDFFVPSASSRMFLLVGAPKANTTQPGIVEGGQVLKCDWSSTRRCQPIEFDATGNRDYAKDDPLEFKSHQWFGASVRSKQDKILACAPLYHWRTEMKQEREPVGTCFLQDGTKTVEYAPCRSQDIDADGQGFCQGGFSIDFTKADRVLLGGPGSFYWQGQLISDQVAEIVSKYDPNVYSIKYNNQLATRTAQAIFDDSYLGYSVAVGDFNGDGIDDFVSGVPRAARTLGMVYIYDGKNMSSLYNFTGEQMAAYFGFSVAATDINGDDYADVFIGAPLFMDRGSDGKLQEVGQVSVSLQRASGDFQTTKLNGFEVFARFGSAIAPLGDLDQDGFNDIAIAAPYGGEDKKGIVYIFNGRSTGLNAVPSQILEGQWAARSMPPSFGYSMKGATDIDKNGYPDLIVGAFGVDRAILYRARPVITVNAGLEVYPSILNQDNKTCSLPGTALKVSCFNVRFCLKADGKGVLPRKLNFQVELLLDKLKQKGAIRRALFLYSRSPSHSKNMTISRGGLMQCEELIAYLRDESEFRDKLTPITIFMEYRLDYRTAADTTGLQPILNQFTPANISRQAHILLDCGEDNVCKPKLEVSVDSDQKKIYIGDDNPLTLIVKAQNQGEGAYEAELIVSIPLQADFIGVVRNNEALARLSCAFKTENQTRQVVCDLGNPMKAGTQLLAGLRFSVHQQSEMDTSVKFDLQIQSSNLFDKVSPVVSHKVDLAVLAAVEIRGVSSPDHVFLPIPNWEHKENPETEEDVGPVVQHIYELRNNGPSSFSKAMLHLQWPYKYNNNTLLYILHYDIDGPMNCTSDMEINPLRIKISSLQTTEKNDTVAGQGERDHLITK
T1 sequence (P06756 891-1048 limits assumed): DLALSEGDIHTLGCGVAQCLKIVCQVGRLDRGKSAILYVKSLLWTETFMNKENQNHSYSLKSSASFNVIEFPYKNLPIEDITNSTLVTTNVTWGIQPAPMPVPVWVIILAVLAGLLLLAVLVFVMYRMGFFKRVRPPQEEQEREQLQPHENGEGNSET
Sequence of Integrin alpha-5/beta-1 (P05556 21-798 limits assumed): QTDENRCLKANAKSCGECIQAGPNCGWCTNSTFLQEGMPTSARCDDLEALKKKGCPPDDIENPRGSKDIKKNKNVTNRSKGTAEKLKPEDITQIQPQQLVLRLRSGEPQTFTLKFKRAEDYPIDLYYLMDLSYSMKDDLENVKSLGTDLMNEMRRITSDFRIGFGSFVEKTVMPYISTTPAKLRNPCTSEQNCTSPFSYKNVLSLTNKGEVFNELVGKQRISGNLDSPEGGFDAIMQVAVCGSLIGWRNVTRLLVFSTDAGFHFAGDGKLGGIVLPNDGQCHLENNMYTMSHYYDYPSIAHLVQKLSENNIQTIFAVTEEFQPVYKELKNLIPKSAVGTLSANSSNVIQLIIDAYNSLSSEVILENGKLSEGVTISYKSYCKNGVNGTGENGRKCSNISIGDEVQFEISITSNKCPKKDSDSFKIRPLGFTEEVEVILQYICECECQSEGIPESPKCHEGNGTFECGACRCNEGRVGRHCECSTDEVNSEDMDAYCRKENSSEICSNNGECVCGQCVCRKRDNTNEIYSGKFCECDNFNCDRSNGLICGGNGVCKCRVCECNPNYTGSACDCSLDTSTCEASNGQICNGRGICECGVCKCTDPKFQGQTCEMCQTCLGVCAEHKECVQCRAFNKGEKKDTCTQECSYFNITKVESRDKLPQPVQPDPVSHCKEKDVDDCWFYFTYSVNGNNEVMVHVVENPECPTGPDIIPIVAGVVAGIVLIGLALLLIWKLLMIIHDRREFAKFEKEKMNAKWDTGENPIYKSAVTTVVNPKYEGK
Sequence of Integrin alpha-5/beta-1 (P08648 42-894 limits assumed): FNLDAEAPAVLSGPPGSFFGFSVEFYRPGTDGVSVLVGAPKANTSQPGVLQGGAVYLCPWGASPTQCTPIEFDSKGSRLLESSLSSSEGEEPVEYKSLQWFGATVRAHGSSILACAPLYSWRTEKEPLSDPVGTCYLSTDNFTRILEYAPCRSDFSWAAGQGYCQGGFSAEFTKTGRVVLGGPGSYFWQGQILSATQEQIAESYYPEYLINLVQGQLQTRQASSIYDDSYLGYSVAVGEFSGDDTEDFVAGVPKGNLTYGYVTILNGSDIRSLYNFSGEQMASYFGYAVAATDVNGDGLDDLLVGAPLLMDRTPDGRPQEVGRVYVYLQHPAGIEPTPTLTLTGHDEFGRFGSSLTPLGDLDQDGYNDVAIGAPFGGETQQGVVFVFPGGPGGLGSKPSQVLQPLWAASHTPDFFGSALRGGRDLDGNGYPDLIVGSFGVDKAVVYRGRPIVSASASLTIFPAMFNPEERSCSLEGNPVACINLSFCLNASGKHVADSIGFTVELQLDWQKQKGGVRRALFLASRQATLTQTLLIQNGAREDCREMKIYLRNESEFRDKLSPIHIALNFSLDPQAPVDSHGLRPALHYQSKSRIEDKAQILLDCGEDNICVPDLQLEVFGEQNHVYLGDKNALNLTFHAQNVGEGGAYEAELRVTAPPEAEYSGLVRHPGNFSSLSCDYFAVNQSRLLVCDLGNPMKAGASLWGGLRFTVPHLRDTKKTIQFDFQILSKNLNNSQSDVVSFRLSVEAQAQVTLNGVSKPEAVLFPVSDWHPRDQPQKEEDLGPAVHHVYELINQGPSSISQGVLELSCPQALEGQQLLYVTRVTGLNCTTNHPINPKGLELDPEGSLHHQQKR
Sequence of Integrin alpha-5/beta-1 (P08648 895-1049 limits assumed): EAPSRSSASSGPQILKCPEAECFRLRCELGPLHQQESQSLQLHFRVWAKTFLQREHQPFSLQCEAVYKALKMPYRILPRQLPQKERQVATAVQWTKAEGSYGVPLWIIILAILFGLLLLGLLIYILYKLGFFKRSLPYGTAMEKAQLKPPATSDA

On to `NC(N)=NCCC[C@H]1NC(=O)CC(=O)N[C@H](CC(=O)O)C(=O)N[C@H](Cc2ccccc2)CNC1=O`, for which the IC50 against Integrin alpha-V/beta-3 [1], on Integrin alpha-5/beta-1 and on Integrin alpha-V/beta-3 [4] was more than 100 µM throughout. Moreover, the Activity entry in the series with HUVEC [2], in the series on HUVEC [3], in the series with HUVEC [5] and with HUVEC [6] was “Non-toxic” throughout.
With `NC(N)=NCCC[C@H]1NC(=O)CC(=O)N[C@@H](CC(=O)O)C(=O)N[C@H](Cc2ccccc2)CNC1=O`, the IC50 on Integrin alpha-V/beta-3 [1], against Integrin alpha-5/beta-1 and on Integrin alpha-V/beta-3 [4] was more than 100 µM throughout. Further, the Activity result with HUVEC [2], in the series on HUVEC [3], in the series with HUVEC [5] and with HUVEC [6] was “Non-toxic” each time.
For the molecule `N=C(N)NCCC[C@@H]1NC(=O)CC(=O)N[C@H](CC(=O)O)C(=O)N[C@@H](Cc2ccccc2)CNC1=O`, the IC50 against Integrin alpha-V/beta-3 [1], at Integrin alpha-5/beta-1 and against Integrin alpha-V/beta-3 [4] was more than 100 µM throughout. Besides, the Activity result with HUVEC [2], in the series on HUVEC [3], in the series with HUVEC [5] and in the series on HUVEC [6] was “Non-toxic” throughout. In addition, the outcome with HUVEC [7] (Homo sapiens) was inactive.
For `N=C(N)NCCC[C@H]1NC(=O)CC(=O)N[C@@H](CC(=O)O)C(=O)N[C@@H](Cc2ccccc2)CNC1=O`, the IC50 (commonly the concentration at which inhibition is half-maximal) at Integrin alpha-V/beta-3 [1] came to 2.3 µM; against Integrin alpha-5/beta-1 it was 4.7 µM; at Integrin alpha-V/beta-3 [4], 1.5 µM. Also, the Activity entry with HUVEC [2], in the series on HUVEC [3], in the series on HUVEC [5] and in the series on HUVEC [6] was “Non-toxic” throughout. In the series with HUVEC [7] (Homo sapiens), the outcome was inactive.
Consider `NC(N)=NCCC[C@@H]1NC(=O)CC(=O)N[C@@H](CC(=O)O)C(=O)N[C@H](Cc2ccccc2)CNC1=O`, for which the values for the IC50 at Integrin alpha-V/beta-3 [1], at Integrin alpha-5/beta-1 and on Integrin alpha-V/beta-3 [4] were 0.18 µM, 0.024 µM and 0.24 µM, respectively. The Activity entry in the series on HUVEC [2], in the series with HUVEC [3], with HUVEC [5] and in the series with HUVEC [6] was “Non-toxic” throughout.
Take `NC(N)=NCCC[C@H]1NC(=O)CC(=O)N[C@H](CC(=O)O)C(=O)N[C@@H](Cc2ccccc2)CNC1=O`: the IC50 at Integrin alpha-V/beta-3 [1], against Integrin alpha-5/beta-1 and at Integrin alpha-V/beta-3 [4] was more than 100 µM throughout. Further, the Activity result in the series with HUVEC [2], in the series with HUVEC [3], in the series with HUVEC [5] and in the series with HUVEC [6] was “Non-toxic” throughout.
`CC(C)[C@@H]1NC(=O)[C@@H](Cc2ccccc2)NC(=O)[C@H](CC(=O)O)NC(=O)CNC(=O)[C@H](CCCN=C(N)N)NC1=O` [CYCLORGDFV] returned an IC50 against Integrin alpha-5/beta-1 of 34.7 µM. That is a double-digit micromolar value.
For `N=C(N)NCCC[C@H]1NC(=O)CC(=O)N[C@@H](CC(=O)O)C(=O)N[C@H](Cc2ccccc2)CNC1=O`, the result in the series on HUVEC [7] (Homo sapiens) was inactive.
In the case of `N=C(N)NCCC[C@@H]1NC(=O)CC(=O)N[C@H](CC(=O)O)C(=O)N[C@H](Cc2ccccc2)CNC1=O`, the concentration for half-maximal inhibition (IC50) came to 2.1 µM against Integrin alpha-V/beta-3 [1], 1.3 µM against Integrin alpha-5/beta-1 and 0.92 µM against Integrin alpha-V/beta-3 [4]. In addition, the Activity entry in the series with HUVEC [2], in the series with HUVEC [3], with HUVEC [5] and with HUVEC [6] was “Non-toxic” throughout. Moreover, the result in the series with HUVEC [7] (Homo sapiens) was inactive.
Turning to `N=C(N)NCCC[C@@H]1NC(=O)CC(=O)N[C@@H](CC(=O)O)C(=O)N[C@@H](Cc2ccccc2)CNC1=O`, the IC50 stood at 11 µM against Integrin alpha-V/beta-3 [1], 0.52 µM on Integrin alpha-5/beta-1 and 25.2 µM at Integrin alpha-V/beta-3 [4]. The Activity result with HUVEC [2] was “Non-toxic”; in the series with HUVEC [3] it was “Non-toxic”; in the series with HUVEC [5], “Non-toxic”; in the series with HUVEC [6], “Non-toxic”; with HUVEC [7] (setting [12]), 6.8. Also, the result in the series with HUVEC [8] and in the series on HUVEC [11] was inactive. For the same molecule, the result in the series on HUVEC [9] and in the series on HUVEC [10] was Active.
As for `N=C(N)NCCC[C@H]1NC(=O)CC(=O)N[C@H](CC(=O)O)C(=O)N[C@H](Cc2ccccc2)CNC1=O`, in the series on HUVEC [7] (Homo sapiens), the outcome was inactive.
Take `N=C(N)NCCC[C@@H]1NC(=O)CC(=O)N[C@@H](CC(=O)O)C(=O)N[C@H](Cc2ccccc2)CNC1=O`: the outcome in the series with HUVEC [8] and with HUVEC [11] was inactive. Moreover, the result in the series on HUVEC [9] and with HUVEC [10] was Active. Also, the Activity in the series with HUVEC [7] (setting [12]) worked out at 5.1.
`N=C(N)NCCC[C@H]1NC(=O)CC(=O)N[C@H](CC(=O)O)C(=O)N[C@@H](Cc2ccccc2)CNC1=O`: the outcome with HUVEC [7] (Homo sapiens) was inactive.
Turning to `CC(C)[C@@H]1NC(=O)[C@@H](Cc2ccccc2)NC(=O)[C@H](CC(=O)O)NC(=O)[C@H](C)NC(=O)[C@H](CCCN=C(N)N)NC1=O` (cyclo(AD[dF]VR)), the IC50 at Integrin alpha-V/beta-3 [1], on Integrin alpha-5/beta-1 and on Integrin alpha-V/beta-3 [4] was more than 100 µM each time.
